Assay results pooled from the literature.
Lines come from different studies, so protocols differ.
Organism: Severe acute respiratory syndrome coronavirus 2

Structure (SMILES) | assay | test system | setting | inhibition
Cc1cc(NC(=O)c2cc3c(=O)n4cccc(C)c4nc3n2C)ccc1Br | viral replication | Vero | 10 nM | 8.19%
NC[C@@H]1O[C@H](O[C@H]2[C@@H](O)[C@H](O[C@@H]3[C@@H](O)[C@H](N)C[C@H](N)[C@H]3O[C@H]3O[C@H](CO)[C@@H](O)[C@H](O)[C@H]3N)O[C@@H]2CO)[C@H](N)[C@@H](O)[C@@H]1O | viral replication | Vero C1008 | 50 µM | 2%
O=C(Nc1ccc(C(F)(F)F)cc1)c1cc(Cl)c(F)cc1O | viral replication, inhibitor | Vero C1008 | 1 µM | 90%
CC1(C)CCC(C)(C)c2cc(C#Cc3ccc(C(=O)O)cc3)ccc21 | viral replication, inhibitor | Vero C1008 | 1 µM | 56.1%
Oc1c(I)cc(Cl)c2cccnc12 | viral replication, inhibitor | Vero C1008 | 30 µM | 91.8%
CCOC(=O)c1ccc(C#Cc2ccc3c(c2)C(C)(C)CCS3)nc1 | viral replication, inhibitor | Vero C1008 | 1 µM | 49.9%
Cc1cc(O)c(C=O)c2c1C(=O)Oc1c(cc3c(c1C)C(=O)CC(C)(C)O3)O2 | viral replication, inhibitor | Calu-3 | 50 µM | 99.5%
C=C[C@@](C)(/C=C/c1ccc(O)cc1)CCC=C(C)C | cytopathic effect | Vero C1008 | 100 µM | 0%
Cn1c(C(=O)Nc2ccc3c(c2)OCCO3)cc2c(=O)n3ccccc3nc21 | viral replication | Vero | 1 µM | 74.7%
CN=c1nc(-c2ccc(OC)c(OC)c2)n(-c2ccc(F)cc2)s1 | viral replication, inhibitor, qPCR | Vero C1008 | 50 µM, 24 h | 21.5%
Cc1cccn2c(=O)c3cc(C(=O)Nc4ccc(N(C)C)cc4)n(C)c3nc12 | viral replication | Vero | 1 nM | 2.51%
Oc1c(Br)cc(Cl)c2cccnc12 | viral replication, inhibitor | Vero C1008 | 30 µM | ~103%
COCC(=O)Nc1c(I)c(C(=O)NCC(O)CO)c(I)c(C(=O)N(C)CC(O)CO)c1I (centres unmarked) | viral replication | Vero C1008 | 50 µM | 2%
O=C(Nc1ccccc1F)c1cc2c(=O)n3ccccc3nc2n1Cc1ccccc1 | viral replication | Vero | 10 µM | 96.6%
COc1ccc(C[C@@H]2c3cc(Oc4cc(C[C@@H]5c6cc(O)c(OC)cc6CCN5C)ccc4O)c(OC)cc3CCN2C)cc1 | cytopathic effect, inhibitor | Vero C1008 | 25 µM | 0%
O=C(NCCN1CCCC1)c1cc(-c2ccc(CN3CCOCC3)cc2)nc2ccc(F)cc12 | viral replication, inhibitor | Vero C1008 | 1 µM | 45.8%
Cc1ccc(NC(=O)c2cc3c(=O)n4cccc(C)c4nc3n2C)cc1Cl | viral replication | Vero | 0.1 µM | 67.4%
COc1cc(-c2cc3c(c(=O)o2)C[C@]2(O)[C@@]4(C)C(=O)C=CC(C)(C)[C@]4(O)CC[C@@]2(C)O3)cc(OC)c1OC | viral replication, inhibitor | Calu-3 | 50 µM | 101%

Structure (SMILES) | assay | test system | setting | inhibition
NS(=O)(=O)c1ccc(N2N=C(C(F)(F)F)CC2c2c[nH]c3cc(Cl)ccc23)cc1 (centres unmarked) | viral replication, inhibitor | Vero C1008 | 1 µM | 40.9%
C[C@@H]1O[C@@H](OC[C@H]2O[C@@H](Oc3c(-c4ccc(OCCO)c(OCCO)c4)oc4cc(OCCO)cc(O)c4c3=O)[C@H](O)[C@@H](O)[C@@H]2O)[C@H](O)[C@H](O)[C@H]1O | viral replication | Vero C1008 | 50 µM | 3%
O=C(O[C@@H]1Cc2c(O)cc(O)cc2O[C@@H]1c1cc(O)c(O)c(O)c1)c1cc(O)c(O)c(O)c1 | cytopathic effect | Vero C1008 | 25 µM | 25%
CC1=C(C/C=C(\C)CC/C=C(\C)Cc2ccc3ccccc3c2)C(=O)c2ccccc2C1=O | viral replication, inhibitor | VeroE6/TMPRSS2 | 100 µM, 72 h | 39%
CCc1ccc(NC(=O)c2cc3c(=O)n4ccccc4nc3n2C)cc1 | viral replication | Vero | 0.1 µM | 51.5%
CC1(C)CCC[C@]2(C)O[C@H]3CC[C@@]4(C)[C@@H](CC[C@]5(C)[C@@H]4CC[C@]4(C)c6c(C(O)C(=O)O)ccc(O)c6C[C@@H]54)[C@]3(C)CC[C@@H]12 (some centres unmarked) | viral replication, inhibitor | Calu-3 | 50 µM | 0%
CCN(CC)CCCC(C)Nc1ccnc2cc(Cl)ccc12 (centres unmarked) | viral replication, inhibitor | Vero C1008 | 1 µM | 48.7%
CC(C)=CCc1c(O)ccc(C(=O)/C=C/c2ccc(O)cc2)c1O | cytopathic effect, inhibitor | Vero C1008 | 50 µM | 0%
COC(=O)C[C@@H]1OO[C@@](C)(/C(C)=C/C=C/Cc2ccccc2)C[C@H]1C | viral replication, inhibitor | Calu-3 | 50 µM | 4.15%
O=C(CCCN1CCC(O)(c2ccc(Cl)cc2)CC1)c1ccc(F)cc1 | viral replication | Vero C1008 | 50 µM | 3%
Cn1c(C(=O)Nc2ccc(Cl)cc2)cc2c(=O)n3ccccc3nc21 | viral replication | Vero | 1 µM | 74.7%
C/C=C(/C)C(=O)O[C@H]1C(C)=C[C@]23C(=O)[C@@H](C=C(CO)[C@@H](O)[C@]12O)[C@H]1[C@@H](C[C@H]3C)C1(C)C | viral replication, inhibitor | Vero C1008 | 1 µM | 47.4%
CC(=O)c1cccc(NC(=O)c2cc3c(=O)n4ccccc4nc3n2C)c1 | viral replication | Vero | 10 nM | 43.8%
O=C(O)c1cnc2n1CCc1ccccc1C2=C1CCN(CCc2ccc(OCc3ccc4ccccc4n3)cc2)CC1 | viral replication, inhibitor | Vero C1008 | 1 µM | 50.3%
O=C(/C=C/c1ccc(O)c(O)c1/C=C/c1ccc(O)c(O)c1)O[C@H](Cc1ccc(O)c(O)c1)C(=O)O | cytopathic effect, inhibitor | Vero C1008 | 3.125 µM | 0%
CC1=C(C/C=C(\C)CC/C=C(\C)Cc2ccc(F)cc2)C(=O)c2ccccc2C1=O | viral replication, inhibitor | VeroE6/TMPRSS2 | 100 µM, 72 h | 45%
CC(C)CC(NC(=O)OCc1ccccc1)C(=O)NC(C(=O)NCC(=O)C=[N+]=[N-])C(C)C (centres unmarked) | viral replication, inhibitor | Vero C1008 | 1 µM | 95.8%
